The text below walks through data of ChEMBL document CHEMBL1154576, “Isolation, structure determination, and biological activity of Lyngbyabellin A from the marine cyanobacterium lyngbya majuscula” (J Nat Prod, 2000).

For orientation: IC50 means the point on the concentration scale where inhibition reaches its midpoint. A low value points to higher potency.

Values after ≈ are worked out from the molar mass of the structure shown. Active and inactive are the calls of the source. The calls are words filed in the database; no cut-off is given here.

Data set [1] has as its system KB. The data set can be described thus: Cytotoxicity against human KB cells. It counts as functional, cell-based.
In data set [2] the test system is LoVo. The data set can be described thus: Cytotoxicity against human LoVo cells. It counts as functional, cell-based.
The species named for data set [3] is Mus musculus. The data set can be described thus: Toxicity in mouse assessed as lethal dose. It is filed as organism-based. The note with it: in vivo.
Data set [4] deals with MC-38. The data set can be described thus: Antitumor activity against mouse C38 cells at 1.2 to 1.5 mg/kg. It counts as functional, organism-based. The method, boiled down: (§1)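 In vivo mice with murine colon adenocarcinoma C38 or mammary adenocarcinoma M16, dosed at sublethal levels of 1.2-1.5 mg/kg.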
Data set [5] relates to M16. The experiment in a line: Antitumor activity against mouse M16 cells at 1.2 to 1.5 mg/kg. It counts as functional, organism-based. The method, boiled down: as §1
Data set [6] concerns A10. The experiment in a line: Disruption of cellular microfilament network in rat A10 cells at 0.01 to 5.0 ug/mL. It counts as functional, cell-based. The essentials:
(§2)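 A-10 smooth muscle cells grown on glass coverslips in Basal Medium Eagle with 10% fetal calf serum, exposed to a range of concentrations or vehicle for 24 h. Microfilaments stained 45 min with 100 nM TRITC-phalloidin, chromatin stained with DAPI, and cells examined by fluorescence microscopy.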

In data set [7] the test system is A10. The experiment in a line: Disruption of cytoskeleton in rat A10 cells assessed as neuron-like gross cellular morphology. It counts as functional, cell-based. The essentials: as §2
The subject of data set [8] is A10. The experiment in a line: Disruption of cytoskeleton in rat A10 cells assessed as cells with two nuclei. It is filed as functional, cell-based. The essentials:
as §2

The subject of data set [9] is A10. The data set can be described thus: Induction of apoptosis in rat A10 cells assessed as apoptotic bodies at 0.01 ug/mL. It counts as functional, cell-based. The method, boiled down: as §2
For data set [10], the system named is A10. The data set can be described thus: Disruption of microtubules in rat A10 cells. It counts as functional, cell-based.
Data set [11] concerns the target T1, DNA topoisomerase 1 (Homo sapiens) (UniProt P11387).
T1 sequence (whole entry): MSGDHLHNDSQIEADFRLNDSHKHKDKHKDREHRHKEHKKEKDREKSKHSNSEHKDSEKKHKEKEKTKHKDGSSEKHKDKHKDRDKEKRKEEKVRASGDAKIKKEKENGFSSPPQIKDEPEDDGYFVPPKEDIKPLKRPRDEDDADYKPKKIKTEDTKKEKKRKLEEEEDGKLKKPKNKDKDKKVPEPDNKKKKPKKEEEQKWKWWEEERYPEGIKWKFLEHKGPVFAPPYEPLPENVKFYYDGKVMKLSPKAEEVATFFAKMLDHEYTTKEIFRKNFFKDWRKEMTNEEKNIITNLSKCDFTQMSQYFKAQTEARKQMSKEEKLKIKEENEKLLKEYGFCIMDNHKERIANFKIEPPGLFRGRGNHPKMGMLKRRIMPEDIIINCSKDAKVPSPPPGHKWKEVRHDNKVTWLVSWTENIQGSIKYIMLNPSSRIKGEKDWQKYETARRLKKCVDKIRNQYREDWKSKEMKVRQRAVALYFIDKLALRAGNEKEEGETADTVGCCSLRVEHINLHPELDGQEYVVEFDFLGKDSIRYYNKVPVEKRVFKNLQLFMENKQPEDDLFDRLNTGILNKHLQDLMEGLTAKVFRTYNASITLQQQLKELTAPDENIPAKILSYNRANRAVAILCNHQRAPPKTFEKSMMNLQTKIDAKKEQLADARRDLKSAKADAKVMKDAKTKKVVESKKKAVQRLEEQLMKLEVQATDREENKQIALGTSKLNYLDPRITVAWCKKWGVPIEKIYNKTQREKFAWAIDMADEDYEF
The data set can be described thus: Inhibition of topoisomerase 1 at 5 ug/mL.

For data set [12], the target named is T1, DNA topoisomerase 1 (Homo sapiens). The data set can be described thus: Inhibition of topoisomerase 1 at 10 ug/mL.

As for `CC[C@H](C)[C@@H]1NC(=O)CNC(=O)c2csc(n2)[C@H](C(C)(C)O)OC(=O)C(C)(C)[C@H](CCCC(C)(Cl)Cl)OC(=O)c2csc1n2` [LYNGBYABELLIN A], the half-inhibitory concentration (IC50) in [1] came out at 0.03 µg/mL (≈ 0.0434 µM); in data set [2] it was 0.5 µg/mL (≈ 0.723 µM). Also, the Activity in [3] was 2.4 mg/kg. In addition, the outcome in [4], in [5], in data set [10], in data set [11] and in [12] was inactive. The outcome in [6], in data set [7], in data set [8] and in [9] was Active.
